Here are results for one molecule from article PMC7191562 (ACS Omega, 2020).

Structures are written as SMILES. In brackets after ≈: the same amount, converted by molar mass.

For this assay, the system named is E. faecalis (MDR 14U0445). Nature of the assay: MIC antibacterial assay. The class given is cell-based. The settings on record: Enterococcus faecalis, 16 h. Summed up: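 Clinical isolates grown from single colonies in LB at 37 °C to log phase, then set to 2 × 10⁵ CFU/mL in LB using 1 OD600 = 1 × 10⁹ CFU/mL. Peptide stock was 2 mg/mL in water. A 192 μg/mL peptide solution was twofold serially diluted in LB, then bacteria were added. Plates ran 16 h at 37 °C with A600 read-out, each peptide in triplicate.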

As for `CC1(C)S[C@@H]2[C@H](NC(=O)[C@H](N)c3ccccc3)C(=O)N2[C@H]1C(=O)O` [Amp, Ampicillin], the MIC came out at 2 µg/mL (≈ 5.72 µM).

By MIC is commonly meant the lowest concentration found to suppress growth.
